In ChEMBL document CHEMBL1125731, “2,3-Dihydrobenzofuran analogues of hallucinogenic phenethylamines” (J Med Chem, 1991):

Assays:
[1] = Hill coefficient as determined.
Outline: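 Rat prefrontal cortex homogenate incubated in triplicate with 0.25 nM [125I]-(R)-DOI (2000 Ci/mmol) and varying displacer concentrations, 37 °C for 15 min. The radioligand K_D was 1.34 nM. Binding curves were fitted by computer analysis. Protein was measured by Bradford.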

Rattus norvegicus [2] = assay: Percent of animals selecting drug liver was determined at a dose of 40.70 intraperitoneally. (No. of animals disrupted:4); type: functional
Outline: (§1)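 Male Sprague-Dawley rats (~200 g) were kept at ~80% free-feeding weight and trained on FR-50 to discriminate LSD tartrate (0.08 mg/kg ip) from saline. Test drug was given ip in saline 30 min before a session lasting until 50 responses or 5 min, unreinforced. Rats failing to make 50 responses were scored disrupted. At least eight rats were tested per dose.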

Rattus norvegicus [3] = assay: Percent of animals selecting drug liver was determined at a dose of 16.28 intraperitoneally. (No. of animals disrupted:1); type: functional; outline: as §1
Rattus norvegicus [4] = assay: Percent of animals selecting drug liver was determined at a dose of 8.14 intraperitoneally. (No. of animals disrupted:1); type: functional; outline: as §1
Rattus norvegicus [5] = assay: Percent of animals selecting drug liver was determined at a dose of 32.56 intraperitoneally. (No. of animals disrupted:1); type: functional; outline: as §1
Rattus norvegicus [6] = assay: Percent of animals selecting drug liver was determined at a dose of 4.07 intraperitoneally. ( No. of animals disrupted:0); type: functional; outline: as §1
Rattus norvegicus [7] = assay: Percent of animals selecting drug liver was determined at a dose of 10.19 intraperitoneally. (No. of animals disrupted:0); type: functional; outline: as §1
[8] = target: Serotonin 2 (5-HT2) receptor (Rattus norvegicus, UniProt P30994+P08909+P14842); assay: Compound was evaluated for its ability to displace 0.25 nM [125I](R)-DOI from binding sites in rat frontal cortex.; type: tissue-based
Rattus norvegicus [9] = assay: Percent of animals selecting drug liver was determined at a dose of 2.03 intraperitoneally. (No. of animals disrupted:0); type: functional; outline: as §1
Rattus norvegicus [10] = assay: Percent of animals selecting drug liver was determined at a dose of 12.16 intraperitoneally. (No. of animals disrupted:1); type: functional; outline: as §1
Rattus norvegicus [11] = assay: Percent of animals selecting drug liver was determined at a dose of 8.16 intraperitoneally. (No. of animals disrupted:0); type: functional; outline: as §1
Rattus norvegicus [12] = assay: Percent of animals selecting drug liver was determined at a dose of 0.25 intraperitoneally. (No. of animals disrupted:0); type: functional; outline: as §1
Rattus norvegicus [13] = assay: Percent of animals selecting drug liver was determined at a dose of 1.01 intraperitoneally. (No. of animals disrupted:0); type: functional; outline: as §1
Rattus norvegicus [14] = assay: Percent of animals selecting drug liver was determined at a dose of 2.03 intraperitoneally. (No. of animals disrupted:2); type: functional; outline: as §1
Rattus norvegicus [15] = assay: Percent of animals selecting drug liver was determined at a dose of 0.51 intraperitoneally. (No. of animals disrupted:0); type: functional; outline: as §1
Rattus norvegicus [16] = assay: Percent of animals selecting drug liver was determined at a dose of 1.02 intraperitoneally. (No. of animals disrupted:0); type: functional; outline: as §1
Rattus norvegicus [17] = assay: Percent of animals selecting drug liver was determined at a dose of 2.03 intraperitoneally. (No. of animals disrupted:1); type: functional; outline: as §1

## COc1ccc(OC)c(CC(C)N)c1 (stereo not given)
[1]
  Hill coefficient: 0.92
Rattus norvegicus [2]
  SDL: 63%
Rattus norvegicus [3]
  SDL: 50%
Rattus norvegicus [4]
  SDL: 38%
Rattus norvegicus [5]
  SDL: 63%
Rattus norvegicus [6]
  SDL: 38%

## COc1ccc2c(c1CC(C)N)CCO2 (stereo not given)
[1]
  Hill coefficient: 0.93
Rattus norvegicus [7]
  SDL: 63%
[8]
  Ki: 0.146 µM
Rattus norvegicus [9]
  SDL: 25%
Rattus norvegicus [10]
  SDL: 88%
Rattus norvegicus [11]
  SDL: 50%

## COc1cc(Br)c2c(c1CC(C)N)CCO2 (stereo not given)
[1]
  Hill coefficient: 1.06
[8]
  Ki: 0.0031 µM
Rattus norvegicus [12]
  SDL: 25%
Rattus norvegicus [13]
  SDL: 75%
Rattus norvegicus [14]
  SDL: 88%
Rattus norvegicus [15]
  SDL: 38%

## COc1cc2c(cc1CC(C)N)OCC2 (stereo not given)
[1]
  Hill coefficient: 0.91
[8]
  Ki: 0.388 µM

## COc1cc(CC(C)N)c(OC)cc1Br (stereo not given) [BROLAMFETAMINE]
[1]
  Hill coefficient: 1.09

## COc1cc(CC(C)N)c(OC)cc1C (stereo not given) [DOM]
[1]
  Hill coefficient: 0.89
Rattus norvegicus [16]
  SDL: 75%
Rattus norvegicus [17]
  SDL: 88%
Rattus norvegicus [15]
  SDL: 13%
